In ChEMBL document CHEMBL1687778, “Genetic determinants involved in the susceptibility of Pseudomonas aeruginosa to beta-lactam antibiotics” (2010):
Values after ≈ are worked out from the molar mass of the structure shown.

Assays:
Format in all cases: functional
[1] = test system: Pseudomonas aeruginosa; assay: Antimicrobial activity against Pseudomonas aeruginosa PA14 PA3667 harboring mutation in putative cysteine sulfinate desulfinase by Etest method
Method in brief: (§1)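 Etest MIC. Overnight LB cultures at 37°C were diluted in sterile 0.85% NaCl to about 1 × 10^7 CFU/ml. 100 µl was spread on Mueller-Hinton agar, one strip was placed per plate, and plates were incubated at 37°C for 18 h. Equal cell numbers were seeded per plate, and results were verified in triplicate. PA14 wild type was included in each set as a susceptibility control.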

[2] = test system: Pseudomonas aeruginosa; assay: Antimicrobial activity against Pseudomonas aeruginosa PA14 PA5000 harboring wapR mutant gene by Etest method; method in brief: as §1
[3] = test system: Pseudomonas aeruginosa; assay: Antimicrobial activity against Pseudomonas aeruginosa PA14 PA5288 harboring glnK mutant gene by Etest method; method in brief: as §1
[4] = test system: Pseudomonas aeruginosa; assay: Antimicrobial activity against Pseudomonas aeruginosa PA14 PA0766 harboring mucD mutant gene by Etest method
Method in brief: (§2)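 Overnight LB cultures (37°C) diluted in sterile 0.85% NaCl to about 1 × 10^7 CFU/ml. 100 µl spread on Mueller-Hinton agar, one Etest strip per plate, 18 h at 37°C. Ceftazidime, imipenem and meropenem tested. Wild-type PA14 plate included in each set. Each mutant verified in triplicate.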

[5] = test system: Pseudomonas aeruginosa; assay: Antimicrobial activity against Pseudomonas aeruginosa PA14 PA4745 harboring nusA mutant gene by Etest method; method in brief: as §1
[6] = test system: Pseudomonas aeruginosa; assay: Antimicrobial activity against Pseudomonas aeruginosa PA14 PA14_15600 harboring mutation in conserved hypothetical protein by Etest method; method in brief: as §2
[7] = test system: Pseudomonas aeruginosa; assay: Antimicrobial activity against Pseudomonas aeruginosa PA14 PA5130 harboring mutation in putative rhodanese-like domain protein by Etest method; method in brief: as §1
[8] = test system: Pseudomonas aeruginosa; assay: Antimicrobial activity against Pseudomonas aeruginosa PA14 PA3620 harboring mutS mutant gene by Etest method; method in brief: as §1
[9] = test system: Pseudomonas aeruginosa; assay: Antimicrobial activity against Pseudomonas aeruginosa PA14 PA2615 harboring ftsK mutant gene by Etest method; method in brief: as §2
[10] = test system: Pseudomonas aeruginosa; assay: Antimicrobial activity against Pseudomonas aeruginosa PA14 PA3050 harboring pyrD mutant gene by Etest method; method in brief: as §2
[11] = test system: Pseudomonas aeruginosa; assay: Antimicrobial activity against Pseudomonas aeruginosa PA14 PA1553 harboring mutation in putative cytochrome c oxidase, cbb3 type, subunit II by Etest method; method in brief: as §2
[12] = test system: Pseudomonas aeruginosa; assay: Antimicrobial activity against Pseudomonas aeruginosa PA14 PA0958 harboring oprD mutant gene by Etest method; method in brief: as §2
[13] = test system: Pseudomonas aeruginosa; assay: Antimicrobial activity against Pseudomonas aeruginosa PA14 PA0011 harboring mutation in putative 2-OH-lauroyltransferase by Etest method; method in brief: as §2
[14] = test system: Pseudomonas aeruginosa; assay: Antimicrobial activity against Pseudomonas aeruginosa PA14 PA5366 harboring pstB mutant gene by Etest method; method in brief: as §1
[15] = test system: Pseudomonas aeruginosa; assay: Antimicrobial activity against Pseudomonas aeruginosa PA14 PA14_07490/07510 harboring mutation in intergenic region by Etest method; method in brief: as §2
[16] = test system: Pseudomonas aeruginosa; assay: Antimicrobial activity against Pseudomonas aeruginosa PA14 PA0479 harboring mutation in putative transcriptional regulator, LysR family by Etest method; method in brief: as §2
[17] = test system: Pseudomonas aeruginosa; assay: Antimicrobial activity against Pseudomonas aeruginosa PA14 PA2970 harboring rpmF mutant gene by Etest method; method in brief: as §2
[18] = test system: Pseudomonas aeruginosa; assay: Antimicrobial activity against Pseudomonas aeruginosa PA14 PA14_23420 harboring mutation in putative zinc-binding dehydrogenase by Etest method; method in brief: as §2
[19] = test system: Pseudomonas aeruginosa; assay: Antimicrobial activity against Pseudomonas aeruginosa PA14 PA4269 harboring rpoC mutant gene by Etest method; method in brief: as §1
[20] = test system: Pseudomonas aeruginosa; assay: Antimicrobial activity against Pseudomonas aeruginosa PA14 PA5002 harboring mutation in hypothetical protein by Etest method; method in brief: as §1
[21] = test system: Pseudomonas aeruginosa; assay: Antimicrobial activity against Pseudomonas aeruginosa PA14 PA5174 harboring mutation in putative beta-ketoacyl synthase by Etest method; method in brief: as §1
[22] = test system: Pseudomonas aeruginosa; assay: Antimicrobial activity against Pseudomonas aeruginosa PA14 PA4748 harboring tpiA mutant gene by Etest method; method in brief: as §1
[23] = test system: Pseudomonas aeruginosa; assay: Antimicrobial activity against Pseudomonas aeruginosa PA14 PA14_23430 harboring mutation in putative heparinase by Etest method; method in brief: as §2
[24] = test system: Pseudomonas aeruginosa; assay: Antimicrobial activity against Pseudomonas aeruginosa PA14 PA3141 harboring wbpM mutant gene by Etest method; method in brief: as §2
[25] = test system: Pseudomonas aeruginosa; assay: Antimicrobial activity against Pseudomonas aeruginosa PA14 PA0770 harboring rnc mutant gene by Etest method; method in brief: as §2
[26] = test system: Pseudomonas aeruginosa; assay: Antimicrobial activity against Pseudomonas aeruginosa PA14 PA1011 harboring mutation in putative lipoprotein by Etest method; method in brief: as §2
[27] = test system: Pseudomonas aeruginosa; assay: Antimicrobial activity against Pseudomonas aeruginosa PA14 PA4069 harboring mutation in putative dTDP-4-rhamnose reductase-related protein by Etest method; method in brief: as §1
[28] = test system: Pseudomonas aeruginosa; assay: Antimicrobial activity against Pseudomonas aeruginosa PA14 PA4007 harboring proA mutant gene by Etest method; method in brief: as §1
[29] = test system: Pseudomonas aeruginosa; assay: Antimicrobial activity against Pseudomonas aeruginosa PA14 PA3818 harboring suhB mutant gene by Etest method; method in brief: as §1
[30] = test system: Pseudomonas aeruginosa; assay: Antimicrobial activity against Pseudomonas aeruginosa PA14 PA0401 harboring mutation in Noncatalytic dihydroorotase-like protein by Etest method; method in brief: as §2
[31] = test system: Pseudomonas aeruginosa; assay: Antimicrobial activity against Pseudomonas aeruginosa PA14 PA14_59780 harboring rcsC mutant gene by Etest method; method in brief: as §2
[32] = test system: Pseudomonas aeruginosa; assay: Antimicrobial activity against Pseudomonas aeruginosa PA14 PA3800 harboring mutation in conserved hypothetical protein by Etest method; method in brief: as §1
[33] = test system: Pseudomonas aeruginosa; assay: Antimicrobial activity against Pseudomonas aeruginosa PA14 PA3589 harboring mutation in acetyl-coenzyme A (CoA) acetyltransferase (thiolase) by Etest method; method in brief: as §1
[34] = test system: Pseudomonas aeruginosa; assay: Antimicrobial activity against Pseudomonas aeruginosa PA14 PA4393 harboring mutation in putative permease by Etest method; method in brief: as §1
[35] = test system: Pseudomonas aeruginosa; assay: Antimicrobial activity against Pseudomonas aeruginosa PA14 PA14_06490 harboring mutation in hypothetical protein by Etest method; method in brief: as §2
[36] = test system: Pseudomonas aeruginosa; assay: Antimicrobial activity against Pseudomonas aeruginosa PA14 PA2963 harboring mutation in putative aminodeoxychorismate lyase by Etest method; method in brief: as §2
[37] = test system: Pseudomonas aeruginosa; assay: Antimicrobial activity against Pseudomonas aeruginosa PA14 PA3978 harboring mutation in hypothetical protein by Etest method; method in brief: as §1
[38] = test system: Pseudomonas aeruginosa; assay: Antimicrobial activity against Pseudomonas aeruginosa PA14 PA2128 harboring cupA1 mutant gene by Etest method; method in brief: as §2
[39] = test system: Pseudomonas aeruginosa; assay: Antimicrobial activity against Pseudomonas aeruginosa PA14 PA2621 harboring clpS mutant gene by Etest method; method in brief: as §2
[40] = test system: Pseudomonas aeruginosa; assay: Antimicrobial activity against Pseudomonas aeruginosa PA14 PA0667 harboring mutation in putative metallopeptidase by Etest method; method in brief: as §2
[41] = test system: Pseudomonas aeruginosa; assay: Antimicrobial activity against Pseudomonas aeruginosa PA14 PA0807 harboring ampDh3 mutant gene by Etest method; method in brief: as §2
[42] = test system: Pseudomonas aeruginosa; assay: Antimicrobial activity against Pseudomonas aeruginosa PA14 PA0427 harboring oprM mutant gene by Etest method; method in brief: as §2
[43] = test system: Pseudomonas aeruginosa; assay: Antimicrobial activity against Pseudomonas aeruginosa PA14 PA4946 harboring mutL mutant gene by Etest method; method in brief: as §1
[44] = test system: Pseudomonas aeruginosa; assay: Antimicrobial activity against Pseudomonas aeruginosa PA14 PA0402 harboring pyrB mutant gene by Etest method; method in brief: as §2
[45] = test system: Pseudomonas aeruginosa; assay: Antimicrobial activity against Pseudomonas aeruginosa PA14 PA2797 harboring mutation in putative anti-anti-sigma factor by Etest method; method in brief: as §2
[46] = test system: Pseudomonas aeruginosa; assay: Antimicrobial activity against Pseudomonas aeruginosa PA14 PA4527 harboring pilC mutant gene by Etest method; method in brief: as §1
[47] = test system: Pseudomonas aeruginosa; assay: Antimicrobial activity against Pseudomonas aeruginosa PA14 PA5038 harboring aroB mutant gene by Etest method; method in brief: as §1
[48] = test system: Pseudomonas aeruginosa; assay: Antimicrobial activity against Pseudomonas aeruginosa PA14 PA0420 harboring bioA mutant gene by Etest method; method in brief: as §2

C[C@@H](O)[C@H]1C(=O)N2C(C(=O)O)=C(SCCNC=N)C[C@H]12 [IMIPENEM ANHYDROUS]
MIC [1]: 0.75 µg/mL (≈ 2.51 µM) | MIC [2]: 0.5 µg/mL (≈ 1.67 µM) | MIC [3]: 0.25 µg/mL (≈ 0.835 µM) | MIC [4]: 0.25 µg/mL (≈ 0.835 µM) | MIC [5]: 0.25 µg/mL (≈ 0.835 µM) | MIC [6]: 0.5 µg/mL (≈ 1.67 µM) | MIC [7]: 0.19 µg/mL (≈ 0.635 µM) | MIC [8]: 0.38 µg/mL (≈ 1.27 µM) | MIC [9]: 0.19 µg/mL (≈ 0.635 µM) | MIC [10]: 0.25 µg/mL (≈ 0.835 µM) | MIC [11]: 1 µg/mL (≈ 3.34 µM) | MIC [12]: 2 µg/mL (≈ 6.68 µM) | MIC [13]: 0.38 µg/mL (≈ 1.27 µM) | MIC [14]: 0.25 µg/mL (≈ 0.835 µM) | MIC [15]: 0.5 µg/mL (≈ 1.67 µM) | MIC [16]: 1 µg/mL (≈ 3.34 µM) | MIC [17]: 0.5 µg/mL (≈ 1.67 µM) | MIC [18]: 0.38 µg/mL (≈ 1.27 µM) | MIC [19]: 0.5 µg/mL (≈ 1.67 µM) | MIC [20]: 0.38 µg/mL (≈ 1.27 µM) | MIC [21]: 0.125 µg/mL (≈ 0.418 µM) | MIC [22]: 0.38 µg/mL (≈ 1.27 µM) | MIC [23]: 0.38 µg/mL (≈ 1.27 µM) | MIC [24]: 0.5 µg/mL (≈ 1.67 µM) | MIC [25]: 0.75 µg/mL (≈ 2.51 µM) | MIC [26]: 0.5 µg/mL (≈ 1.67 µM) | MIC [27]: 0.25 µg/mL (≈ 0.835 µM) | MIC [28]: 0.19 µg/mL (≈ 0.635 µM) | MIC [29]: 0.38 µg/mL (≈ 1.27 µM) | MIC [30]: 0.38 µg/mL (≈ 1.27 µM) | MIC [31]: 0.5 µg/mL (≈ 1.67 µM) | MIC [32]: 0.38 µg/mL (≈ 1.27 µM) | MIC [33]: 0.5 µg/mL (≈ 1.67 µM) | MIC [34]: 0.25 µg/mL (≈ 0.835 µM) | MIC [35]: 0.38 µg/mL (≈ 1.27 µM) | MIC [36]: 0.25 µg/mL (≈ 0.835 µM) | MIC [37]: 0.094 µg/mL (≈ 0.314 µM) | MIC [38]: 0.38 µg/mL (≈ 1.27 µM) | MIC [39]: 0.38 µg/mL (≈ 1.27 µM) | MIC [40]: 0.5 µg/mL (≈ 1.67 µM) | MIC [41]: 1 µg/mL (≈ 3.34 µM) | MIC [42]: 0.38 µg/mL (≈ 1.27 µM) | MIC [43]: 0.38 µg/mL (≈ 1.27 µM) | MIC [44]: 0.38 µg/mL (≈ 1.27 µM) | MIC [45]: 0.5 µg/mL (≈ 1.67 µM) | MIC [46]: 0.38 µg/mL (≈ 1.27 µM) | MIC [47]: 0.38 µg/mL (≈ 1.27 µM) | MIC [48]: 0.125 µg/mL (≈ 0.418 µM)
